Common to all, as to format: cell-based
Assay [1] addresses T1, Muscarinic acetylcholine receptor M2 (Homo sapiens, UniProt P08172).
T1 sequence (P08172 whole entry): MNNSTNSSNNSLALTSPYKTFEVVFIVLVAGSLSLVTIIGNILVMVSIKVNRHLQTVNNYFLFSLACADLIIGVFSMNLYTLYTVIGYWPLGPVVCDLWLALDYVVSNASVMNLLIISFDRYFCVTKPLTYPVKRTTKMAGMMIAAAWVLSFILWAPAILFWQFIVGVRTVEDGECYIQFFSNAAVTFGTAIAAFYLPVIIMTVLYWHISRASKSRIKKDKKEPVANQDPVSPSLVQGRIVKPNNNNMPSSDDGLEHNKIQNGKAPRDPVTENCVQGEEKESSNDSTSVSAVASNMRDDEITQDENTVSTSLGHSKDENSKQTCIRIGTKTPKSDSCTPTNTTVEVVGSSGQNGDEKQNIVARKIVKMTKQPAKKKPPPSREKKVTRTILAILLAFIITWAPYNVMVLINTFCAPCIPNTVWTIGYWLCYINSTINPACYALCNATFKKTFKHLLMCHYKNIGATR
The assay can be described thus: Inhibition of [3H]-NMS binding to human muscarinic acetylcholine receptor M2 in transfected CHO cells. Summed up: (§1)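 Membranes from CHO-K1 cells expressing one human muscarinic subtype, harvested at 70-90% confluency. Incubated in 10 mM Na+/K+ PO4 pH 7.4 with 0.1 nM [3H]NMS and test compound for 120 min at 25 °C; atropine defined nonspecific binding. Filtration and scintillation counting. IC50 by logit fit, Ki by Cheng–Prusoff with KD (nM) M1 1.28, M2 0.85, M3 0.94, M4 3.10, M5 0.79. At least three tests, geometric mean.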

The target in assay [2] is T2, Muscarinic acetylcholine receptor M1 (Homo sapiens, UniProt P11229).
T2 sequence (P11229 whole entry): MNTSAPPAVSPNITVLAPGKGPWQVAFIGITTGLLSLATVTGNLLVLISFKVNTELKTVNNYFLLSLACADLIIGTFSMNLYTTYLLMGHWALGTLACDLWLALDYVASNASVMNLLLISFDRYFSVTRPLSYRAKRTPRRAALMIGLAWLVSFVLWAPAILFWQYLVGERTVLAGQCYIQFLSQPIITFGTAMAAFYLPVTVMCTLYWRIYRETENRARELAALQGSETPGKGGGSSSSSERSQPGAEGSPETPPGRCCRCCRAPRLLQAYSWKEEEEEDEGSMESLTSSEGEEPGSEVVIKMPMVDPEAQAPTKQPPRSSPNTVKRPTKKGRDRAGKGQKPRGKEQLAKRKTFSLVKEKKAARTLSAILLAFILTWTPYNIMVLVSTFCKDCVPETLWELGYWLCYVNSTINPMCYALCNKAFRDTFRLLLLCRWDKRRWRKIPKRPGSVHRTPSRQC
The assay can be described thus: Inhibition of [3H]NMS binding to human muscarinic acetylcholine receptor M1 in transfected CHO cells. The essentials: as §1

Assay [3] deals with T3, Muscarinic acetylcholine receptor M4 (Homo sapiens, UniProt P08173).
T3 sequence (P08173 whole entry): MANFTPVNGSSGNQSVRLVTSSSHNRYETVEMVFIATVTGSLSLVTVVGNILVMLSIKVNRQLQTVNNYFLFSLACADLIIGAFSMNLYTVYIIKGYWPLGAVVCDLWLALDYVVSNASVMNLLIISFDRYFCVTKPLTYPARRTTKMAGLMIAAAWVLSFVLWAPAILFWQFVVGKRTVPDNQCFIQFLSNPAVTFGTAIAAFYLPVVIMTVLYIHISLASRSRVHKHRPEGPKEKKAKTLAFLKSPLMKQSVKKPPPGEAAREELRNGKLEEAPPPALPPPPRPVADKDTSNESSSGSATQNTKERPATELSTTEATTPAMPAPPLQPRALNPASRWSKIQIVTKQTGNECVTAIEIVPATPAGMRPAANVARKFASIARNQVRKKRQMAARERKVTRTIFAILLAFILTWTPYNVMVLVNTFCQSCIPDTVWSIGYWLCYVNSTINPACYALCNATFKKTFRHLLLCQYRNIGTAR
The assay can be described thus: Inhibition of [3H]NMS binding to human muscarinic acetylcholine receptor M4 in transfected CHO cells. The essentials:
as §1

Assay [4] concerns the target T4, Muscarinic acetylcholine receptor M5 (Homo sapiens, UniProt P08912).
T4 sequence (P08912 whole entry): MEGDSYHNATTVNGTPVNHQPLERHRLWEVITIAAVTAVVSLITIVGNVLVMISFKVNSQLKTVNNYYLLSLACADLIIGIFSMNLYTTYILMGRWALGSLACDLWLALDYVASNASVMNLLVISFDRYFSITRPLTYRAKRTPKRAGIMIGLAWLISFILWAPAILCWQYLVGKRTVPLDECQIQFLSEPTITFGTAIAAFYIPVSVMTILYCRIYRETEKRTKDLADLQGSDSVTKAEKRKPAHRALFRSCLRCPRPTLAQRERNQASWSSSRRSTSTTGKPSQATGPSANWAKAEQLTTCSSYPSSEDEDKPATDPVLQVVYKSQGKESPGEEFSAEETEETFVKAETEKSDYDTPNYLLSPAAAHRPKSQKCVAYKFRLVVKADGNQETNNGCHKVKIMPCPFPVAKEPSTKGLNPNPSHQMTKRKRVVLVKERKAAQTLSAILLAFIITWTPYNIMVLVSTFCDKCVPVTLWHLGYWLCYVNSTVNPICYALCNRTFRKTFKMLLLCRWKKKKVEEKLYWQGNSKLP
The assay can be described thus: Inhibition of [3H]NMS binding to human muscarinic acetylcholine receptor M5 in transfected CHO cells. Summed up:
as §1

Assay [5] addresses Muscarinic acetylcholine receptor M3 (Homo sapiens, UniProt P20309). The assay can be described thus: Inhibition of [3H]NMS binding to human muscarinic acetylcholine receptor M3 in transfected CHO cells. The essentials:
as §1

The structures appear in SMILES notation.

Chain of Muscarinic acetylcholine receptor M3 (P20309 whole entry): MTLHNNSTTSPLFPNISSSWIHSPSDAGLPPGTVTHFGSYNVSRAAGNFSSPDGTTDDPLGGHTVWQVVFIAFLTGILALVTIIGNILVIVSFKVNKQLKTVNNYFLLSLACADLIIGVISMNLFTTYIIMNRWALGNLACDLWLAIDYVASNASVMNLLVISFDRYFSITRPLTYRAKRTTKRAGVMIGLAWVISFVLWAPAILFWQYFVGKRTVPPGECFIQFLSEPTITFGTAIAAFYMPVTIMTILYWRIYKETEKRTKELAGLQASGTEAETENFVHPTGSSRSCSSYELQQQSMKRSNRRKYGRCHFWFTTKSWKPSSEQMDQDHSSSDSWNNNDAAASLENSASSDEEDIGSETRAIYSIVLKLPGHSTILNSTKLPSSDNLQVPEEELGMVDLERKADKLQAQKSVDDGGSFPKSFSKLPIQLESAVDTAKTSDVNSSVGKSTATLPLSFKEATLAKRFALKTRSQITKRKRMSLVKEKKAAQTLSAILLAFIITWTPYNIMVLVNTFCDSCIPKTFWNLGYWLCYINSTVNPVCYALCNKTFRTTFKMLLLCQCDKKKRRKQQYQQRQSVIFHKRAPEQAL

In general, Ki refers to the equilibrium dissociation constant of an inhibitor or competing ligand from its target. A low value points to tighter binding. For `CCCc1[nH]c2ccc3c(c2c1C(=O)OCC)CN1CCc2cc(SC)ccc2C1O3` (stereo not given), the Ki was 1.45 µM in assay [1]; 0.871 µM in assay [2]; 0.001 µM in assay [3]; 2.4 µM in assay [4]; 0.1 µM in assay [5].
Consider `CCCCOC(=O)c1c(C)[nH]c2ccc3c(c12)CN1CCc2cc(OC)ccc2C1O3` (stereo not given), for which the Ki was 2.34 µM in assay [1]; 1.32 µM in assay [2]; 0.0676 µM in assay [3]; 2.51 µM in assay [4]; 1.02 µM in assay [5].

(Values after ChEMBL document CHEMBL1135505, “Synthesis and pharmacology of benzoxazines as highly selective antagonists at M(4) muscarinic receptors” (J Med Chem, 2002).)
